Ten compounds from ChEMBL document CHEMBL1140317, “Novel alpha-amino-3-hydroxy-5-methyl-4-isoxazole propionate (AMPA) receptor antagonists of 2,3-benzodiazepine type: chemical synthesis, in vitro characterization, and in vivo prevention of acute neurodegeneration” (J Med Chem, 2005) can be followed below.

The target in series [1] is Glutamate receptor ionotropic, AMPA (Rattus norvegicus, UniProt P19490+P19491+P19492+P19493). Kind of series: In vitro inhibition of AMPA receptor mediated currents in primary cultured rat fetal hippocampal neurons. It counts as tissue-based, Hippocampus. An outline of the steps: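 Whole-cell patch clamp at −60 mV on hippocampal neurons from E19 Wistar rat fetuses, cultured 6–14 days (cytosine-arabinoside from day 6). Inward currents were evoked by bath-perfused kainate in pH 7.4 HEPES medium with CsCl pipet solution. Antagonist was bath-applied after 90 s preincubation in 0.3% DMSO final. Currents were normalized to the no-antagonist value, 5–6 cells per point, and the logistic fit gave IC50.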

Series [2] deals with Rattus norvegicus. Kind of series: Effect on total cerebral infarct volume measured 24 hour after permanent MCA occlusion in rat at a dose of 3 mg/kg (n=6). It is filed as functional. The essentials: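 Male Fischer-344 rats underwent permanent MCA occlusion and received a single ip dose in physiological saline (0.9% NaCl) immediately after occlusion. Rectal temperature was held at 37 ± 0.5 °C during surgery. At 24 h, under Nembutal, brains were TTC-stained and infarct areas measured, with volume by Cavalieri principle. Mean ± SD; ANOVA with Dunnett's test versus vehicle.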

Series [3] concerns Mus musculus. Kind of series: Effect on brain lesion measured 24 hour after permanent MCA occlusion in mice upon three i.p. doses of 30 mg/kg (n=12). It counts as functional. To be noted: route intraperitoneal. The essentials: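 Reference paradigm in male NMRI mice with permanent MCA occlusion, anesthetized with Avertin (240 mg/kg ip). Three ip injections of 30 mg/kg in physiological saline at 60, 70 and 85 min after occlusion (table footnote says 80 min). Infarct volume was measured at 24 h by TTC staining and Cavalieri calculation. Results are mean ± SD versus saline vehicle, ANOVA/Dunnett.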

In series [4] the test system is Mus musculus. Kind of series: Effect on brain lesion measured 24 hr after permanent MCA occlusion in mice upon four i.p. doses of 30 mg/kg (n=8). It counts as functional. To be noted: route intraperitoneal. The essentials: (§1)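 Male NMRI mice (23–30 g) under Avertin anesthesia (240 mg/kg ip), rectal temperature held at 37 ± 0.5 °C during surgery, underwent permanent MCA occlusion. Four ip injections in 10% cremophor EL were given 1 h before and 0, 1 and 2 h after occlusion. At 24 h, infarct volume was measured by TTC staining (Cavalieri principle). Results are mean ± SD versus vehicle, ANOVA with Dunnett test.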

In series [5] the test system is Mus musculus. Kind of series: Effect on brain lesion measured 24 hour after permanent MCA occlusion in mice upon four i.p. doses of 10 mg/kg (n=9). It is filed as functional. To be noted: route intraperitoneal. The essentials:
as §1

For series [6], the system named is Mus musculus. Kind of series: Effect on brain lesion measured 24 hour after permanent MCA occlusion in mice upon four i.p. doses of 10 mg/kg (n=10). To be noted: route intraperitoneal. It is filed as functional. The essentials:
as §1

Series [7] concerns Rattus norvegicus. The series is described as follows: Effect on total cerebral infarct volume measured 24 hour after permanent MCA occlusion in rat upon four i.p. doses of 3 mg/kg (n=12). It counts as functional. To be noted: route intraperitoneal. An outline of the steps:
(§2)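 Male Fischer-344 rats with permanent MCA occlusion received four ip injections in 10% cremophor EL at 1, 2, 3 and 4 h after occlusion. Total infarct volume (cortex and striatum) was measured 24 h after occlusion by TTC staining with Cavalieri volume calculation. Results are mean ± SD versus vehicle group, ANOVA followed by Dunnett test.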

Series [8] concerns Rattus norvegicus. Kind of series: Effect on total cerebral infarct volume measured 24 hour after permanent MCA occlusion in rat upon four i.p. doses of 10 mg/kg (n=15). It is filed as functional. To be noted: route intraperitoneal. An outline of the steps:
as §2

For series [9], the system named is Rattus norvegicus. Kind of series: Effect on total cerebral infarct volume measured 24 hour after permanent MCA occlusion in rat upon four i.p. doses of 30 mg/kg (n=10). It is filed as functional. The following applies: route intraperitoneal. An outline of the steps: as §2
A short description of series [10]: Volume of distribution was measured. It counts as ADME, organism-based. The following applies: in vivo; read-out: Volume of distribution. An outline of the steps:
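Rats were given 2.5 mg/kg iv. Plasma was sampled at nine time points from 5 min to 7 h, precipitated with acetonitrile (1:5) and quantified by LC/MS/MS against matrix calibration curves with an internal standard, C18 column, water/acetonitrile with 0.1% acetic acid gradient. Volume of distribution was calculated from the concentration–time data.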

The test system of series [11] is Rattus norvegicus. Kind of series: Half life was measured after iv injection in rats. To be noted: in vivo.
Series [12] deals with Rattus norvegicus. Kind of series: Plasma clearance was measured after iv injection in rats.

The IC50 is the concentration needed to halve the response being measured. Higher therefore signals lower potency. Regarding `Cc1nc2n(c1C)N=C(c1ccc(Cl)cc1)c1cc3c(cc1C2)OCO3`, the IC50 in series [1] came to 10 µM.
As for `Cc1nc2n(c1C)N=C(c1ccc(F)cc1)c1cc3c(cc1C2)OCO3`, the IC50 in series [1] stood at 10 µM.
`C[C@]12N[C@H](Cc3ccccc31)c1ccccc12` [DIZOCILPINE] displayed a Total infarct volume in series [2] of 118 mm.
Consider `Clc1nc2n(c1Cl)N=C(c1ccccc1)c1cc3c(cc1C2)OCO3`, for which, in series [1], the IC50 is > 10 µM.
As for `c1ccc(C2=Nn3ccnc3Cc3cc4c(cc32)OCO4)cc1`, in series [1], half-maximal inhibition (IC50) required 6.5 µM.
For `CC1=NN=C(c2ccc(N)cc2)c2cc3c(cc2C1)OCO3` [GYKI-52466], the IC50 in [1] stood at 9 µM.
As for `Brc1nc2n(c1Br)N=C(c1ccccc1)c1cc3c(cc1C2)OCO3`, in series [1], the IC50 was > 10 µM.
`NS(=O)(=O)c1cccc2c1c([N+](=O)[O-])cc1nc(O)c(O)nc12` [NBQX]: in series [3], the Brain lesion came out at 18.4 mm³.
Turning to `Cc1c(CO)nc2n1N=C(c1ccccc1)c1cc3c(cc1C2)OCO3`, the Brain lesion in [4] worked out at 23 mm³; in series [5] it was 20.6 mm³. The same compound came in with an IC50 in series [1] of 4.6 µM.
The term half-life denotes the time needed for the level to fall by half in the phase considered. Usually clearance stands for the volume of plasma or blood freed of the substance per unit of time. Higher therefore signals efficient removal. For the compound `Cc1nc2n(c1C)N=C(c1ccccc1)c1cc3c(cc1C2)OCO3`, the Brain lesion in [6] is 17.1 mm³. For the same compound, the values for the Total infarct volume in series [7], in [8] and in series [9] were 138 mm³, 142 mm³ and 132 mm³, respectively. This compound also had an IC50 in series [1] of 3.4 µM. The Vd in series [10] turned out to be 2.7 L/kg. Further, in series [11], the half-life was 1.2 h. In series [12], this compound gave a clearance of 54 mL/min/kg.
